For 28 compounds, IC50, viability and Activity results are on record in ChEMBL document CHEMBL4308910, “Metronidazole aryloxy, carboxy and azole derivatives: Synthesis, anti-tumor activity, QSAR, molecular docking and dynamics studies” (Bioorg Med Chem, 2019).

Molecules are shown by their SMILES. ≈ marks a conversion by molar mass, not a printed value.

Assay [1] concerns HT-29. The experiment in a line: Cytotoxicity against human HT-29 cells after 24 hrs by MTT assay. It counts as functional, cell-based. The following applies: HT-29, 24 h. Put shortly: (§1)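 Cells were grown in DMEM with 10% FBS and penicillin/streptomycin at 37 °C under 5% CO2. Seeding was 1×10^4 cells/well for A549 and MCF-7, or 1.2×10^4 cells/well for HT-29, followed by 24 h attachment. Compounds came from DMSO stocks diluted in serum-free DMEM, 0.1–1000 µg/mL, DMSO <0.5%, triplicate wells, 24 h. MTT (5 mg/mL stock in PBS) 3–4 h at 37 °C in dark; DMSO-solubilised A570. IC50 from 3 runs, mean ± S.E.M.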

Assay [2] relates to A549. The experiment in a line: Cytotoxicity against human A549 cells after 24 hrs by MTT assay. Type of assay: functional, cell-based. The following applies: A549, 24 h. Put shortly: as §1
In assay [3] the test system is MCF7. Put plainly: Cytotoxicity against human MCF7 cells after 24 hrs by MTT assay. Type of assay: functional, cell-based. As to conditions: MCF7, 24 h. Put shortly: as §1
For assay [4], the system named is A549. Put plainly: Induction of apoptosis in human A549 cells assessed as viable cells at 90 ug/mL after 16 hrs by propidium iodide/Annexin V/7-AAD staining-based flow cytometric analysis (reference value: 99.37%). Type of assay: functional. As to conditions: A549, 16 h, read-out: Activity.
Assay [5] relates to A549. Put plainly: Induction of apoptosis in human A549 cells assessed as early apoptotic cells at 90 ug/mL after 16 hrs by propidium iodide/Annexin V/7-AAD staining-based flow cytometric analysis (reference value: 0.01%). It counts as functional.
Assay [6] relates to A549. Put plainly: Induction of apoptosis in human A549 cells assessed as late apoptotic cells at 90 ug/mL after 16 hrs by propidium iodide/Annexin V/7-AAD staining-based flow cytometric analysis (reference value: 0.21%). Type of assay: functional.
In assay [7] the test system is A549. Put plainly: Induction of apoptosis in human A549 cells assessed as necrotic cells at 90 ug/mL after 16 hrs by propidium iodide/Annexin V/7-AAD staining-based flow cytometric analysis (reference value: 0.41%). Type of assay: functional.

Regarding `Cc1ncc([N+](=O)[O-])n1CCn1cnc2ccccc21`, the half-maximal inhibitory concentration (IC50) in assay [1] was found to be 148 µg/mL (≈ 546 µM); in assay [2], 219 µg/mL (≈ 809 µM); in assay [3], 103 µg/mL (≈ 380 µM).
The matching figures for `Cc1ncc([N+](=O)[O-])n1CCn1ccnc1`: 115 µg/mL (≈ 518 µM), 240 µg/mL (≈ 1080 µM) and 462 µg/mL (≈ 2090 µM).
The matching figures for `Cc1ncc([N+](=O)[O-])n1CCCl`: 311 µg/mL (≈ 1640 µM), 300 µg/mL (≈ 1580 µM) and 480 µg/mL (≈ 2530 µM).
`Cc1ncc([N+](=O)[O-])n1CCOC(=O)c1ccc(Br)cc1`: the IC50 is 277 µg/mL (≈ 783 µM) in assay [1], 194 µg/mL (≈ 548 µM) in assay [2] and 271 µg/mL (≈ 766 µM) in assay [3].
For `Cc1ncc([N+](=O)[O-])n1CCOC(=O)c1ccccc1Cl`, the IC50 in assay [1] was determined as 279 µg/mL (≈ 902 µM); in assay [2], 255 µg/mL (≈ 823 µM); in assay [3], 380 µg/mL (≈ 1230 µM).
For `Cc1ccc(C(=O)OCCn2c([N+](=O)[O-])cnc2C)cc1`, in that order: 359 µg/mL (≈ 1240 µM), 184 µg/mL (≈ 636 µM) and 256 µg/mL (≈ 884 µM).
`Cc1ncc([N+](=O)[O-])n1CCOc1ccc(Cl)c(Cl)c1`: the half-maximal inhibitory concentration (IC50) was 109 µg/mL (≈ 344 µM) in assay [1], 77.9 µg/mL (≈ 246 µM) in assay [2] and 69.6 µg/mL (≈ 220 µM) in assay [3]. Also, the viability at 90 µg/mL in assay [4] is 6.85%. Moreover, the Activity was found to be 5.73% in assay [5], 61.15% in assay [6] and 26.27% in assay [7].
As for `Cc1ncc([N+](=O)[O-])n1CCOc1ccccc1Cl`, the IC50 in assay [1] is 552 µg/mL (≈ 1960 µM); in assay [2], 574 µg/mL (≈ 2040 µM); in assay [3], 378 µg/mL (≈ 1340 µM).
For `Cc1cc(OCCn2c([N+](=O)[O-])cnc2C)ccc1Cl`, the IC50 in assay [1] was 159 µg/mL (≈ 537 µM); in assay [2], 150 µg/mL (≈ 506 µM); in assay [3], 188 µg/mL (≈ 635 µM).
The matching figures for `Cc1ncc([N+](=O)[O-])n1CCOC(=O)c1ccccc1F`: 146 µg/mL (≈ 497 µM), 170 µg/mL (≈ 578 µM) and 262 µg/mL (≈ 895 µM).
For `Cc1ncc([N+](=O)[O-])n1CCOc1ccc(F)cc1`, in that order: 102 µg/mL (≈ 386 µM), 129 µg/mL (≈ 487 µM) and 85.8 µg/mL (≈ 324 µM).
The matching figures for `Cc1ncc([N+](=O)[O-])n1CCOc1ccc(F)c(Cl)c1`: 199 µg/mL (≈ 664 µM), 122 µg/mL (≈ 407 µM) and 110 µg/mL (≈ 367 µM).
With `Cc1ncc([N+](=O)[O-])n1CCOc1ccc([N+](=O)[O-])cc1`, the IC50 in assay [1] is 116 µg/mL (≈ 396 µM); in assay [2] it was 110 µg/mL (≈ 378 µM); in assay [3], 127 µg/mL (≈ 433 µM).
The matching figures for `COc1ccccc1C(=O)OCCn1c([N+](=O)[O-])cnc1C`: 283 µg/mL (≈ 926 µM), 289 µg/mL (≈ 947 µM) and 447 µg/mL (≈ 1460 µM).
The matching figures for `Cc1ncc([N+](=O)[O-])n1CCOc1ccccc1[N+](=O)[O-]`: 581 µg/mL (≈ 1990 µM), 573 µg/mL (≈ 1960 µM) and 583 µg/mL (≈ 1990 µM).
The matching figures for `COc1cccc(C(=O)OCCn2c([N+](=O)[O-])cnc2C)c1`: 293 µg/mL (≈ 960 µM), 281 µg/mL (≈ 921 µM) and 428 µg/mL (≈ 1400 µM).
In the case of `Cc1ncc([N+](=O)[O-])n1CCOC(=O)c1ccco1`, the IC50 in assay [1] is 287 µg/mL (≈ 1080 µM); in assay [2], 167 µg/mL (≈ 631 µM); in assay [3], 207 µg/mL (≈ 779 µM).
For `Cc1ncc([N+](=O)[O-])n1CCOc1ccc(C#N)cc1`, the IC50 worked out at 76.8 µg/mL (≈ 282 µM) in assay [1], 79.8 µg/mL (≈ 293 µM) in assay [2] and 83.2 µg/mL (≈ 306 µM) in assay [3]. In addition, the viability at 90 µg/mL in assay [4] is 57.1%. Further, the Activity in assay [5] worked out at 11.72%; in assay [6] it was 21.24%; in assay [7], 9.96%.
Turning to `Cc1ncc([N+](=O)[O-])n1CCOc1cccc([N+](=O)[O-])c1`, the concentration for half-maximal inhibition (IC50) in assay [1] stood at 112 µg/mL (≈ 383 µM); in assay [2] it was 108 µg/mL (≈ 371 µM); in assay [3], 71.7 µg/mL (≈ 245 µM).
For `Cc1ncc([N+](=O)[O-])n1CCOc1ccccc1`, in that order: 134 µg/mL (≈ 543 µM), 107 µg/mL (≈ 435 µM) and 106 µg/mL (≈ 430 µM).
In the case of `Cc1ncc([N+](=O)[O-])n1CCn1nnc2ccccc21`, the results for the half-maximal inhibitory concentration (IC50) in assay [1], in assay [2] and in assay [3] were 538 µg/mL (≈ 1980 µM), 701 µg/mL (≈ 2580 µM) and 384 µg/mL (≈ 1410 µM), respectively.
The matching figures for `Cc1nccn1CCn1c([N+](=O)[O-])cnc1C`: 142 µg/mL (≈ 604 µM), 195 µg/mL (≈ 831 µM) and 157 µg/mL (≈ 668 µM).
As for `Cc1ncc([N+](=O)[O-])n1CCOc1ccc2ccccc2c1`, the IC50 in assay [1] worked out at 94.8 µg/mL (≈ 319 µM); in assay [2], 96.1 µg/mL (≈ 323 µM); in assay [3] it was 64.9 µg/mL (≈ 218 µM). In addition, in assay [4], the viability at 90 µg/mL was determined as 47.6%. Also, the values for the Activity in assay [5], in assay [6] and in assay [7] were 10.13%, 29.33% and 12.96%, respectively.
On to `Cc1cc(OCCn2c([N+](=O)[O-])cnc2C)ccc1F`, for which the values for the IC50 in assay [1], in assay [2] and in assay [3] were 140 µg/mL (≈ 503 µM), 226 µg/mL (≈ 808 µM) and 116 µg/mL (≈ 415 µM), respectively.
As for `Cc1ccc(S(=O)(=O)OCCn2c([N+](=O)[O-])cnc2C)cc1`, the 50% inhibitory concentration (IC50) in assay [1] amounted to 328 µg/mL (≈ 1010 µM); in assay [2], 196 µg/mL (≈ 603 µM); in assay [3], 160 µg/mL (≈ 491 µM).
For the compound `CN(Cc1cnc2nc(N)nc(N)c2n1)c1ccc(C(=O)N[C@@H](CCC(=O)O)C(=O)O)cc1` [METHOTREXATE], the IC50 in assay [1] is 47.8 µg/mL (≈ 105 µM); in assay [2], 39.3 µg/mL (≈ 86.5 µM); in assay [3], 31.5 µg/mL (≈ 69.3 µM).
Consider `Cc1ncc([N+](=O)[O-])n1CCOC(=O)c1ccccc1` [METRONIDAZOLE BENZOATE], for which the IC50 was 288 µg/mL (≈ 1050 µM) in assay [1], 281 µg/mL (≈ 1020 µM) in assay [2] and 245 µg/mL (≈ 889 µM) in assay [3].
The matching figures for `Cc1ncc([N+](=O)[O-])n1CCO` [METRONIDAZOLE]: 278 µg/mL (≈ 1620 µM), 224 µg/mL (≈ 1310 µM) and 348 µg/mL (≈ 2030 µM).
